The values below come from paper PMC5193105 (Proteins, 2016).

The target of one experiment is wildtype hPFKFB2 (Homo sapiens, UniProt O60825). The experiment can be described thus: 2-kinase inhibition assay. In kind it is biochemical. Conditions: wild-type; for Ki: Citrate Kis. A digest of the protocol:
(§1)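 His-tagged enzyme was expressed in E. coli BL21 C41(DE3) and purified by Ni-NTA then SP Sepharose. Step 1 used 130 nM enzyme in 20 mM TES pH 8.0, 1 mM DTT, 2 mM MgCl2 and 0.5% tween, with varied citrate, ATP and Fru-6-P (fixed substrate 250 μM), for 10 min at 25°C. Reactions were KOH-stopped and neutralized. Fru-2,6-P2 was read by PPi-PFK/aldolase/TPI/[…] coupling as A340 over 30 min. Constants came from non-linear regression.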

The next experiment addresses hPFKFB2 Y428A mutant (Homo sapiens, UniProt O60825, Y428A). The experiment in a line: 2-kinase inhibition assay. The class given is biochemical. Conditions: for Ki: Citrate Kis. A digest of the protocol: as §1
Where [1] appears, read: variable substrate ATP, fixed substrate F6P 250μM.
Where [2] appears, read: Y428A, variable substrate ATP, fixed substrate F6P 250μM.

Chain of hPFKFB2 Y428A mutant (O60825 whole entry Y428A): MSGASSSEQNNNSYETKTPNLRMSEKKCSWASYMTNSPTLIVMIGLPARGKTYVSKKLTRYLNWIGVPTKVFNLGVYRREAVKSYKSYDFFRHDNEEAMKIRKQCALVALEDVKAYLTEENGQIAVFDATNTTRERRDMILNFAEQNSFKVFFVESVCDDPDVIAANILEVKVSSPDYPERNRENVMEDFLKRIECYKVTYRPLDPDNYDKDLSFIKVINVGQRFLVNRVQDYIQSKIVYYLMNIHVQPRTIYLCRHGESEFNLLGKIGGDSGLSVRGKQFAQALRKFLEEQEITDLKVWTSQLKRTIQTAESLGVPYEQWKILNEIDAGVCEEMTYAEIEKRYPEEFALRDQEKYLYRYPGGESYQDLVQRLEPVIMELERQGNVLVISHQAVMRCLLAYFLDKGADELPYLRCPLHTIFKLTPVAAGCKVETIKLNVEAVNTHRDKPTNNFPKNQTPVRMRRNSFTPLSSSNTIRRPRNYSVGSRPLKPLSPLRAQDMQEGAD
Chain of wildtype hPFKFB2 (O60825 whole entry): as the sequence (O60825 whole entry Y428A) above, with A428Y counted along it

For the molecule `Nc1ncnc2c1ncn2[C@@H]1O[C@H](COP(=O)(O)OP(=O)(O)OP(=O)(O)O)[C@@H](O)[C@H]1O` [ATP], the KmATP on wildtype hPFKFB2 stood at 38.8 ± 5.3 µM; on hPFKFB2 Y428A mutant (Y428A), 40.7 ± 4.2 µM.

With `O=C(O)CC(O)(CC(=O)O)C(=O)O` [Citrate], the Ki amounted to 50.2 µM on wildtype hPFKFB2 (setting [1]); 80.3 ± 6.5 µM on wildtype hPFKFB2 (variable substrate F6P, fixed substrate ATP 250μM); 2.43 ± 1 µM on hPFKFB2 Y428A mutant (setting [2]); 67.3 ± 4.2 µM on hPFKFB2 Y428A mutant (Y428A, variable substrate F6P, fixed substrate ATP 250μM). For the same molecule, the “Citrate Kii” value at wildtype hPFKFB2 (setting [1]) was determined as 58.75 ± 9.9 µM; at hPFKFB2 Y428A mutant (setting [2]) it was 3.05 ± 1.4 µM. The “inhibition mechanism (in words)” value against wildtype hPFKFB2 (versus ATP) is recorded as “non-competitive inhibitor”; at wildtype hPFKFB2 (versus F6P), “competitive inhibitor”. The “increase in affinity for the inhibitor, Y428A versus wild-type” value on hPFKFB2 Y428A mutant (Kis with ATP as variable substrate, from 50.2 μM to 2.4 μM) was 20 fold.

As to `O=C(CO)[C@@H](O)[C@H](O)[C@H](O)COP(=O)(O)O` [F6P, fructose-6-phosphate], the KmF6P was found to be 80.3 ± 7.6 µM at wildtype hPFKFB2 and 13.8 ± 4.3 µM at hPFKFB2 Y428A mutant (Y428A). Also, the “increase in affinity for Fru-6-P, Y428A versus wild-type” value at hPFKFB2 Y428A mutant (from Km values) amounted to 6 fold.
